EP2 antag: inhibitors of human EP2 prostaglandin E2 receptor; P43116; C6 glioma cells expressing human EP2, cAMP TR-FRET; cells stimulated with saturating PGE2; inhibition, % at 25 µM; hit rate 0.52% among 260,000; AID 1422;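 active = percent inhibition above 40 after rounding to a whole number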;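 also: rat C6 glioma host cells with rolipram phosphodiesterase inhibitor present; the protocol text gives 20 µM as final concentration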
Target sequence (P43116 whole entry, looked up): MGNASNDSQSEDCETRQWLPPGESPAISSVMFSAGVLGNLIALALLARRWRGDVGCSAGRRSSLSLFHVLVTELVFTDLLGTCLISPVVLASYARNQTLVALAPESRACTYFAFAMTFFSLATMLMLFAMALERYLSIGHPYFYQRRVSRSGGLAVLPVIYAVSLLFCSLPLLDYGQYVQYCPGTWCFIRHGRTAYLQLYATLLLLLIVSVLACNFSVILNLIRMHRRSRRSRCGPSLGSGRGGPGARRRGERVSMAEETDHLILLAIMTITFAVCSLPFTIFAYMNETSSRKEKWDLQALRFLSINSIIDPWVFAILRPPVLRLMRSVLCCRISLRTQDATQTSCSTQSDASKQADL
Dynein cargo inh: dynein cargo transport inhibition; 3617.4 mouse cells, GR-EGFP nuclear translocation imaging; test concentration mostly 20 µM; stimulated with dexamethasone, 1 µM; active compounds read low; z-score, hits read low; hit rate 0.47% among 220,000; AID 1381;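 active = plate z-score of nuclear minus cytoplasmic receptor signal below a set negative limit, without overly bright fluorescence or cell loss, cut at about -3.5 in these data, passing the limit was not always enough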;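 also: z-score of nuclear minus cytoplasmic ring GR-EGFP intensity difference per well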
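Buffer or medium – tet-free medium with charcoal-stripped serum · Signal – automated 10x imaging of fixed Hoechst-stained cells · Also added – dexamethasone agonist, 1.0 µM final, for 30 min · Incubation – induction 48 h, compound 1 h, agonist 30 min · Read-out – GR-EGFP nuclear translocation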
EP2 modulator: modulators of human EP2 prostaglandin E2 receptor; hit rate 0.83% among 260,000; induction, % at 25 µM; P43116; EP2-expressing cells, cAMP HTRF FRET, PGE2 co-stimulation;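 active = compounds whose cAMP rise, as percent of the full-agonist control response, exceeds 60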;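 also: rat C6 glioma line stably carrying human EP2 under a CMV promoter; the protocol text gives 20 µM as final concentration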
Hsp70 act: transcriptional activators of Hsp70. HeLa Hsp70 promoter luciferase reporter, luminescence; scaled: vehicle 0, proteasome-inhibitor control 100%. activation, % at 10 µM. hit rate 0.04% among 200,000. AID 1203;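 active = activation above the mean across all tested compounds plus 3 SD, cutoff set per campaign, cut at about 5.5% in these data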
EP2 cAMP induct: EP2 receptor cAMP induction, counter-screens negative. shares compounds with EP2 modulator. C6 glioma EP2 cells, cAMP HTRF induction; plus low (about EC15) PGE2 agonist. calls only at 20 µM (by protocol). hit rate 47% among 1,300;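 active = cAMP induction above 50% in the main assay while under 30% in all four parallel counter assays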;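 also: rat C6 glioma cells stably expressing human EP2 receptor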
Hits are given with their value; - = inactive; . = no result given; + = active, no number; ! = repeats disagree. The list is not random: actives were taken first. Their share in the collection is about 1.7%.

SMILES | EP2 antag | Dynein cargo inh | EP2 modulator | Hsp70 act | EP2 cAMP induct
O=S(=O)(NCc1cccs1)c1ccc(S(=O)(=O)NC2CCCCC2)cc1 | - | . | - | . | .
COc1cc2c(cc1OC)-c1cc(N3CCCc4ccccc43)nc(=O)n1CC2 | - | - | 61 | - | -
Clc1ccc(-c2ccc(/C=N/Nc3cc(N4CCOCC4)nc(N4CCOCC4)n3)o2)cc1 | - | - | 108 | - | +
Clc1ccc(COn2c(-c3ccccc3)nc3ccccc32)cc1 | - | - | 67 | - | -
CCOc1cc(-c2noc(-c3ccncc3)n2)cc(Br)c1OC | - | - | - | - | +
CC1CCc2c(sc3ncn(CC(=O)OCc4ccccc4)c(=O)c23)C1 (configuration not stated) | - | . | - | . | .
FC(F)(F)c1cccc(/C=N/NC(=S)NC2CCCCC2)c1 | - | - | 80 | - | +
CC(=O)N(c1cccc(Br)c1)C1C=CS(=O)(=O)C1 (configuration not stated) | - | - | 69 | - | -
CSc1nnc(C)c(/C=C/Nc2ccc(F)cc2F)n1 | - | - | - | - | .
C=CCSc1nc2ccccc2n1S(=O)(=O)c1ccc(C)cc1 | - | - | 67 | - | +
O=S(=O)(c1ccc(F)c(Cl)c1)N1CCCC1 | - | - | 68 | - | -
CCCCN1C=C(C(=O)OC)C(c2ccccc2Cl)C(C(=O)OC)=C1 | - | - | 69 | - | +
O=C(c1ccc2c(c1)OCO2)N1CCC(n2nnc3ccccc3c2=O)CC1 | - | . | - | . | .
Cc1ccc2cc(C)c3nnc(SCC(=O)N4CCc5ccccc54)n3c2c1C | - | . | - | . | .
Brc1ccc(-c2ccc(/C=N/Nc3nc(N4CCOCC4)nc(N4CCOCC4)n3)o2)cc1 | - | - | 67 | - | +
COc1ccc(NC(=O)CSc2nc3cc4c(cc3cc2C)OCO4)cc1 | - | . | - | . | .
Nc1[nH]n2c(=O)c3c(nc2c1N=Nc1ccccc1)CCCC3 | - | - | 90 | - | +
COc1cc(N)cc(-n2nnnc2C)c1 | - | . | - | . | .
C/C(Cl)=C/Cn1c(NCc2ccco2)nc2c1c(=O)[nH]c(=O)n2C | - | . | - | . | .
O=C1NC(=S)N(c2ccccc2F)C(=O)/C1=C/c1cc(Br)c(N2CCOCC2)o1 | - | . | - | . | .
O=C(O)c1ccc(N/N=C/c2cn(Cc3ccc(F)cc3)c3ccccc23)cc1 | - | - | - | . | .
Cc1ccc(-c2csc(Nc3ccc(C(=O)O)cc3)[n+]2Cc2ccccc2)cc1 | - | - | 76 | - | +
C/C(=N\O)C(=O)OC1CC(C)CCC1C(C)C (configuration not stated) | - | - | - | - | +
COc1cc2c(cc1OC)-c1cc(Nc3ccc4c(c3)OCCO4)nc(=O)n1CC2 | - | - | - | - | -
COc1ccc(CN(Cc2cccn2C)S(=O)(=O)c2ccc(F)cc2)cc1 | - | - | - | . | .
SMILES | EP2 antag | Dynein cargo inh | EP2 modulator | Hsp70 act | EP2 cAMP induct
O=C(O)c1cccc(NN=C2c3ccccc3-c3ccccc32)c1 | - | - | 75 | - | -
CCOC(=O)c1c(-c2ccccc2)oc2ccc(OC)cc12 | - | - | 69 | - | +
CC(C)n1cc(-c2ccc(Cl)cc2)cc(C#N)c1=O | - | - | 68 | - | -
CC1CCc2cc(F)cc3c(O)c(C(=O)NCc4ccco4)c(=O)n1c23 (configuration not stated) | . | - | 69 | - | -
COc1ccc(N(Cc2ccccc2)S(=O)(=O)c2ccc(C)cc2)cc1 | - | - | 69 | - | +
Cc1ccc(-n2c(Cc3cccc4ccccc34)n[nH]c2=S)c(C)c1 | - | - | 61 | - | +
COc1ccc(Nc2nc(NCCO)nc(N3CCOCC3)n2)cc1 | - | . | - | . | .
Oc1c(C=C2N=c3ccccc3=N2)sc(=S)n1-c1ccccc1 | - | - | - | - | .
CNc1cccc2c1C(=O)c1ccccc1C2=O | - | - | - | - | .
CC1=Nc2ccccc2/C1=C/c1sc(=S)n(-c2cccc(C(=O)O)c2)c1O | - | - | 71 | - | +
COc1ccc(-c2nc3c(c(=O)[nH]c(=O)n3Cc3ccccc3)n2Cc2ccccc2)cc1 | - | - | 74 | - | +
C=CCNC(=O)c1cc2n(n1)C(C(F)(F)F)CC(c1ccco1)N2 (configuration not stated) | - | . | - | . | .
COc1cc2cc(CN(Cc3cccnc3)Cc3nnnn3C3CCCC3)c(=O)[nH]c2cc1OC | - | . | - | . | .
CC(C)C(=O)N1CCN(c2ccc(NC(=O)c3cccnc3)cc2)CC1 | - | . | - | . | .
C=CCc1cc(C=O)cc(OC)c1OCc1c(Cl)cccc1Cl | - | - | 92 | - | +
CCCOc1ccc(NC(=O)c2c(O)c3ccccc3n(CC)c2=O)cc1 | - | . | - | . | .
CCC(C)(C)n1nnnc1C(c1ccncc1)N1CCC(Cc2ccccc2)CC1 (configuration not stated) | - | - | 79 | - | -
Cc1nn2c(N3CCCC3)cc(C(C)C)nc2c1-c1ccccc1 | - | - | 75 | - | +
CCOP(=O)(OCC)c1nc(-c2ccc(C)cc2)oc1NCc1ccccc1 | - | - | 81 | - | +
CCc1ccc2[nH]c(=O)c(C(c3nnnn3CC3CCCO3)N3CCCc4ccccc43)cc2c1 (configuration not stated) | - | - | 77! | - | +
COc1cc(C2/C(=C(/O)c3cc(C)ccc3C)C(=O)C(=O)N2CCN(C)C)ccc1O (configuration not stated) | - | . | - | . | .
COc1ccc(-c2cc(C(F)(F)F)nc(N3CCCCC3)n2)cc1OC | - | - | - | - | +
COc1ccc2nc3c(cc2c1)CN(C1CCC1)C(=O)C(C)O3 (configuration not stated) | - | . | - | . | .
CC(C)CNC(=O)C(=O)NNC(=O)c1ccco1 | - | - | - | - | -
COc1ccc(C(NC(=O)C(C)c2ccccc2)c2nccn2C)cc1 (configuration not stated) | - | . | - | . | .
SMILES | EP2 antag | Dynein cargo inh | EP2 modulator | Hsp70 act | EP2 cAMP induct
Cn1c(=O)c2c(nc(SCC(=O)c3ccccc3)n2C)n(C)c1=O | - | . | - | . | .
C#CCN1C(C)=C(C(=O)OC)C(c2cccc([N+](=O)[O-])c2)C(C(=O)OCC)=C1C (configuration not stated) | - | . | - | . | -
C=CCNC(=O)C(C)Sc1nnc2c(n1)[nH]c1ccccc12 (configuration not stated) | - | . | - | . | .
Fc1cnc(N/N=C/c2ccc(-c3ccc(Br)cc3)o2)nc1N1CCOCC1 | - | - | - | . | .
Cc1ccc(N(Cc2ccccc2)Cc2ccccc2)cc1 | - | . | - | . | -
CNc1oc(-c2ccc(Cl)cc2)nc1P(=O)(c1ccccc1)c1ccccc1 | - | - | 68 | - | +
Cc1cc(C)c(C(=O)/C=C/C=C/c2ccccc2)c(=O)[nH]1 | - | - | - | - | .
CN(C)c1ncc(S(=O)(=O)c2ccc(Cl)cc2)c(-c2ccccc2)n1 | - | - | 80 | - | +
